Measured values taken from PMC5819740 (ACS chemical biology, 2017).
Where two headings read alike, the source gives them in different places.

Columns and labels:
EcDHFR [1] = biological target: T1, EcDHFR (Escherichia coli, UniProt P0ABQ4); assay type: binding; details: thermal shift at single concentration of 0.5 mM small molecule, 5μM EcDHFR
EcDHFR [2] = biological target: T1, EcDHFR; test: biochemical; assay type: biochemical; details: for Inhibition of EcDHFR activity in single-concentration initial screen: 1mM inhibitor (Fig 2A legend)
[3] = test system: E. coli strain with chromosomal folA replaced by mutant L28R; details: cited from earlier work
Escherichia coli = details: read-out: estimated IC50 (antibacterial activity); cited from earlier work
EcDHFR L28R mutant = test: DHFR inhibition assay on drug-resistant single mutant; assay type: biochemical, Escherichia coli; details: L28R mutant vs wild-type
Method in brief: (§1)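 Purified recombinant E. coli DHFR (wild-type, or L28R, A26T/L28R, P21L/L28R mutants) in 100mM HEPES pH 7.3 at ~22 °C with 60 μM NADPH, 50 μM H2F and varied test compound; wild-type enzyme at 16.7nM. Reactions were enzyme-started, and NADPH consumption was followed at 340 nm for 100 s (initial rates, <5% product), corrected for non-enzymatic NADPH loss. Run in duplicate; IC50 fitted to y = 100%/[1+(I/IC50)].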

E. coli cultures = test: Rescue of growth by metabolic complement folAmix; assay type: cell-based; details: M9-media supplemented with folAmix; different resveratrol concentrations
EcDHFR A26T/L28R mutant = test: DHFR inhibition assay on drug-resistant double mutant; assay type: biochemical, Escherichia coli; details: A26T/L28R mutant vs wild-type
Method in brief: as §1

[4] = Insolubility limit in growth assay medium; details: 30 °C, aqueous buffer, kinetic from dmso stock
EcDHFR [5] = biological target: T1, EcDHFR; assay type: biochemical; details: lower substrate, global non-linear fits
EcDHFR P21L/L28R mutant = test: DHFR inhibition assay on drug-resistant double mutant; assay type: biochemical, Escherichia coli; details: P21L/L28R mutant vs wild-type
Method in brief: as §1

EcDHFR [6] = biological target: T1, EcDHFR; details: cited from earlier work
[7] = 60μM NADPH, 50μM H2F, 100mM HEPES pH 7.3, 16.7nM EcDHFR, ± S.E.
[8] = substrate H2F, saturating NADPH

T1 sequence (P0ABQ4 whole entry): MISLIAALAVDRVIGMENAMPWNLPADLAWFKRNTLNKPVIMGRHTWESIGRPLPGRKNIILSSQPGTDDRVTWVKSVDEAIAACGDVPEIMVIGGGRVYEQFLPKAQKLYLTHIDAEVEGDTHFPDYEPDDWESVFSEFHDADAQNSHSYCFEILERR

For O=[N+]([O-])c1ccc(/C=C/c2ccc([N+](=O)[O-])cc2S(=O)(=O)O)c(S(=O)(=O)O)c1 [DNDS, dinitro disulfonic acid], the ΔTm (EcDHFR [1]) was 1.9 °C, the IC50 (EcDHFR [2]; [7]) was 45.3 ± 10.1 µM and the “Inhibition of EcDHFR activity in single-concentration initial screen” value (“Inhibition of EcDHFR activity” below) (EcDHFR [2]) was “showed inhibition”.

For COc1cc(Cc2cnc(N)nc2N)cc(OC)c1OC [trimethoprim], the “Increase in resistance conferred by L28R variant” value [3] is listed as “approximately 50 fold”.

In the case of Oc1ccc(/C=C/c2cc(O)cc(O)c2)cc1 [resveratrol], the IC50 (Escherichia coli) is given as 250 µM, the “IC50 curve compared with wild-type enzyme” value (EcDHFR L28R mutant) is given as “superimposable” and the “Effect of folAmix on growth of inhibited cells” value (E. coli cultures) is given as “fully restores growth”. The “IC50 curve compared with wild-type enzyme” value (EcDHFR A26T/L28R mutant) was “superimposable”, the solubility [4] was at most 250 µM and the αKi (EcDHFR [5]; [8]) was 88.30 ± 6.02 µM. The IC50 (EcDHFR [2]) was 95.7 ± 3 µM, the Ki (EcDHFR [2]) was 95.7 µM and the “Inhibition of EcDHFR activity” value (EcDHFR [2]) was “showed inhibition”. For the same compound, the “IC50 curve compared with wild-type enzyme” value (EcDHFR P21L/L28R mutant) was “superimposable”.

For Nc1ccc(C=Cc2ccc(N)cc2S(=O)(=O)O)c(S(=O)(=O)O)c1 [flavonic acid], the αKi (EcDHFR [5]; [8]) was 76.25 ± 6.82 µM, the IC50 (EcDHFR [2]; [7]) was 36.7 ± 3.1 µM and the “Inhibition of EcDHFR activity” value (EcDHFR [2]) was “showed inhibition”.

For COc1ccc(CC(=O)c2ccc(O)cc2O)cc1 [ononetin], the “IC50 curve compared with wild-type enzyme” value (EcDHFR L28R mutant) is listed as “superimposable”, the “Binding to EcDHFR by DSF” value (EcDHFR [6]) is listed as “showed binding to EcDHFR” and the “IC50 curve compared with wild-type enzyme” value (EcDHFR A26T/L28R mutant) is listed as “superimposable”. The “Inhibition Mechanism” value (EcDHFR [5]; NADPH titrated at saturating H2F) was “uncompetitive inhibition”, the αKi (EcDHFR [5]; [8]) was 111.2 ± 12.37 µM and the αKi (EcDHFR [5]; substrate NADPH, saturating H2F) was 113.2 ± 13.1 µM. For the same compound, the IC50 (EcDHFR [2]) was 83.4 ± 1.1 µM, the Ki (EcDHFR [2]) was 83.4 µM and the “Inhibition of EcDHFR activity” value (EcDHFR [2]) was “inhibits the enzyme”. For the same compound, the “IC50 curve compared with wild-type enzyme” value (EcDHFR P21L/L28R mutant) was “superimposable”.

With O=S(=O)(O)c1cc(N=C=S)ccc1C=Cc1ccc(N=C=S)cc1S(=O)(=O)O [DIDS] the IC50 (EcDHFR [2]; [7]) was 51 ± 1.7 µM and the “Inhibition of EcDHFR activity” value (EcDHFR [2]) was “showed inhibition”.

With Oc1cc(O)cc(/C=C/c2ccc(O)cc2O)c1 [oxyresveratrol] the solubility [4] was at most 250 µM.
